Holding throughout (assay type): functional
Assay [1] can be described thus: Antagonist activity at guinea pig H2R-Gsalpha fusion protein expressed in sf9 cells by GTPase assay. The note with it: Cavia porcellus. In short, it runs like this: (§1)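 Inhibition of histamine-stimulated high-affinity GTP hydrolysis in Sf9 membranes expressing hH2R-Gsα or gpH2R-Gsα fusion proteins. KB came from non-linear curve fitting. Means SD of three experiments.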

Assay [2] can be described thus: Ratio of antagonist activity at human H2R-Gsalpha fusion protein to guinea pig H2R-Gsalpha fusion protein expressed in sf9 cells.
A short description of assay [3]: Antagonist activity at human H2R-Gsalpha fusion protein expressed in sf9 cells by GTPase assay. Summed up:
as §1

Assay [4] has as its target Histamine H1 receptor (Homo sapiens) (UniProt P35367). As to the kind of experiment: Antagonist activity at human recombinant H1R expressed in sf9 cells assessed as inhibition of histamine-stimulated GTP hydrolysis.
Assay [5] deals with Histamine H2 receptor (Cavia porcellus) (UniProt P47747). As to the kind of experiment: Binding affinity to guinea pig H2R expressed in sf9 cells by adenylyl cyclase assay.
Assay [6] deals with T1, Histamine H2 receptor (Homo sapiens, UniProt P25021). As to the kind of experiment: Binding affinity to human H2R expressed in sf9 cells by adenylyl cyclase assay.
The target of assay [7] is T1, Histamine H2 receptor. The experiment in a line: Agonist activity at human H2R. Summed up: (§2)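 GTPase activity in Sf9 insect cell membranes expressing hH2R-GsαS or gpH2R-GsαS fusion proteins. Curves were fitted by non-linear regression. Means SD of three experiments.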
Assay [8] concerns the target Histamine H2 receptor (Cavia porcellus, UniProt P47747). As to the kind of experiment: Agonist activity at guinea pig H2R. In short, it runs like this: as §2
For assay [9], the target named is Histamine H2 receptor (Cavia porcellus) (UniProt P47747). As to the kind of experiment: Agonist activity at guinea pig H2R relative to histamine. Summed up: as §2
The target in assay [10] is T1, Histamine H2 receptor. As to the kind of experiment: Agonist activity at human H2R relative to histamine. In short, it runs like this:
as §2

T1 sequence (P25021 whole entry, the tested form may be a part): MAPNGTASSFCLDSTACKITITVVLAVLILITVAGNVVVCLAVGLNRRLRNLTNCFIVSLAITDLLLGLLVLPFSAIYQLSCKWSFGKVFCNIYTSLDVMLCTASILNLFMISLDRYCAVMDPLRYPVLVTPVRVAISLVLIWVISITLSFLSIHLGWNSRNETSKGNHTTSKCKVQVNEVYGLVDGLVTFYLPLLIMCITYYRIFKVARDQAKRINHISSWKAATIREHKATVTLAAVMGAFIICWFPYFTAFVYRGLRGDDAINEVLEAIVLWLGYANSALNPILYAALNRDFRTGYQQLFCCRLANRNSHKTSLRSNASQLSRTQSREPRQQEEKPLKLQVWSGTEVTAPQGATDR
Histamine H1 receptor (Homo sapiens), sequence (P35367 whole entry): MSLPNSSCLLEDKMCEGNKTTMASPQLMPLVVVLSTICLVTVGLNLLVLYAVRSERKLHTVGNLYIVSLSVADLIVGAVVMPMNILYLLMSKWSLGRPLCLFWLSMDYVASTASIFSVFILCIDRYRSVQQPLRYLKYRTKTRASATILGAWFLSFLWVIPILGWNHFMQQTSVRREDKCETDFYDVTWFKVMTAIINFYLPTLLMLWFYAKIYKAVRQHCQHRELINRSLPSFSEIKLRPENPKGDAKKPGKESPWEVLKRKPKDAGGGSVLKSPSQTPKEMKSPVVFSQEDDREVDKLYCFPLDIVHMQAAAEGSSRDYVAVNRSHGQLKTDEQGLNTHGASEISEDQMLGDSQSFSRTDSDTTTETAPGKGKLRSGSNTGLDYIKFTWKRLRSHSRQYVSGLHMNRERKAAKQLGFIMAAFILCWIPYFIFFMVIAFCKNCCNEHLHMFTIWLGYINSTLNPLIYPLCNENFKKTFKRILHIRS
Histamine H2 receptor (Cavia porcellus), sequence (P47747 whole entry): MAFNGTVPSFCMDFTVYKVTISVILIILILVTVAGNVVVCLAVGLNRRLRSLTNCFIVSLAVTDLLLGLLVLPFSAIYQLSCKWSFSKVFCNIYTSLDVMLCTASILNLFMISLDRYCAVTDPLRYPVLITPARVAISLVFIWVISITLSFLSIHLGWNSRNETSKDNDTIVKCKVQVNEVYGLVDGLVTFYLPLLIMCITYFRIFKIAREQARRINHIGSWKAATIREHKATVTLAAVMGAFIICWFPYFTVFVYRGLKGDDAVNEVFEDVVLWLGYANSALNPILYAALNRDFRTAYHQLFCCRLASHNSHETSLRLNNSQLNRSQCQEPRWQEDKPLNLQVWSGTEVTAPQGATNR
Histamine H2 receptor (Cavia porcellus, UniProt P47747), sequence (P47747 whole entry): as above

For `N#CN/C(=N\CCCCCCNC(=O)CCCCCNC(=O)COc1ccc(/C=C/C2=[N+]3C(=Cc4ccc(-c5ccc[nH]5)n4[B-]3(F)F)C=C2)cc1)NCCCOc1cccc(CN2CCCCC2)c1`, the figures for the Kb in assay [1], in assay [3] and in [4] were 190 nM, 260 nM and > 30000 nM, respectively. In addition, the Ratio in [2] stood at 1.37.

Turning to `N#CN/C(=N\CCCCCCN)NCCCOc1cccc(CN2CCCCC2)c1`, the Kb in assay [1] was 75 nM; in [5], 33 nM; in assay [3] it was 1800 nM; on Histamine H2 receptor [6] it was 2500 nM; in assay [4], > 30000 nM. Also, the Ratio in assay [2] was 24.

By EC50 is commonly meant the concentration that produces a half-maximal response. Low values mean higher potency in that assay, high ones lower potency in that assay. For `CC1(C)C(=CC=CC=CC2=[N+](CCCCS(=O)(=O)[O-])c3ccccc3C2(C)C)N(CCCCCC(=O)NCCN=C(NC#N)NCCCOc2cccc(CN3CCCCC3)c2)c2ccccc21`, the EC50 amounted to 160 nM at Histamine H2 receptor [7] and 90 nM on Histamine H2 receptor [8].

On to `N#CN/C(=N\CCNC(=O)c1ccc(N)cc1)NCCCOc1cccc(CN2CCCCC2)c1.O=C(O)C(=O)O` [AMINOPOTENTIDINE OXALATE], for which the Kb was 280 nM in [1] and 220 nM in assay [3]. Also, the Ratio in [2] was found to be 0.79.

As for `N#CN/C(=N\CCN)NCCCOc1cccc(CN2CCCCC2)c1`, the Kb was 2300 nM in assay [1], 9300 nM in assay [3] and > 30000 nM in [4]. Besides, the Ratio in [2] came to 4.04.

Turning to `O=C(CCCCCNC(=O)COc1ccc(/C=C/C2=[N+]3C(=Cc4ccc(-c5ccc[nH]5)n4[B-]3(F)F)C=C2)cc1)NCCCOc1cccc(CN2CCCCC2)c1`, the figures for the Kb in [1], in assay [3] and in assay [4] were 150 nM, 640 nM and > 30000 nM, respectively. In addition, the Ratio in assay [2] came out at 4.27.

In the case of `CC1(C)C(/C=C/C=C/C=C2/N(CCCCCC(=O)NCC/N=C(\NC#N)NCCCOc3cccc(CN4CCCCC4)c3)c3ccccc3C2(C)C)=[N+](CCCCS(=O)(=O)[O-])c2ccccc21`, the Efficacy in [9] worked out at 65%; on Histamine H2 receptor [10] it was 58%. For the same molecule, the values for the Kb in assay [1], in assay [3] and in assay [4] were 58 nM, 47 nM and > 30000 nM, respectively. Besides, the Ratio in assay [2] amounted to 0.81. Besides, the Activity entry (in assay [5] (filed as partial agonist); on Histamine H2 receptor [6] (filed as partial agonist)) was “Partial agonist” in each case.

Regarding `NCCCOc1cccc(CN2CCCCC2)c1`, the values for the Kb in [1], in assay [3] and in assay [4] were 6800 nM, 15000 nM and > 30000 nM, respectively. The Ratio in [2] stood at 2.2.

The values are drawn from ChEMBL document CHEMBL1146852, “Synthesis and pharmacological characterization of novel fluorescent histamine H2-receptor ligands derived from aminopotentidine” (Bioorg Med Chem Lett, 2006).
